Legend:
[1] = tested on: wild-type S. cerevisiae BY4742; experiment: Proteinase inhibitor assay; format: cell-based; conditions: Saccharomyces cerevisiae, read-out: BY4742, inhibition at 25 μM (%)
Procedure, shortened: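 Wild-type BY4742 colony precultured overnight at 30°C in selective minimal medium, then shaken 48 h at 30°C to A600 ~2 with or without 25 μM inhibitor. Cells pelleted by centrifugation. Supernatant protein measured by RC DC assay with BSA standard and expressed as mg secreted per mg dry weight of pellet dried at 100°C. n=6.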

S. cerevisiae Ddi1 = target: T1, S. cerevisiae Ddi1 (Saccharomyces cerevisiae, UniProt P40087); experiment: Proteinase inhibitor assay; format: cell-based; conditions: for inhibition at 25 µM: read-out: Y16141 Ddi1, Inhibition at 25 μM (%)
T1 sequence (P40087 1-428): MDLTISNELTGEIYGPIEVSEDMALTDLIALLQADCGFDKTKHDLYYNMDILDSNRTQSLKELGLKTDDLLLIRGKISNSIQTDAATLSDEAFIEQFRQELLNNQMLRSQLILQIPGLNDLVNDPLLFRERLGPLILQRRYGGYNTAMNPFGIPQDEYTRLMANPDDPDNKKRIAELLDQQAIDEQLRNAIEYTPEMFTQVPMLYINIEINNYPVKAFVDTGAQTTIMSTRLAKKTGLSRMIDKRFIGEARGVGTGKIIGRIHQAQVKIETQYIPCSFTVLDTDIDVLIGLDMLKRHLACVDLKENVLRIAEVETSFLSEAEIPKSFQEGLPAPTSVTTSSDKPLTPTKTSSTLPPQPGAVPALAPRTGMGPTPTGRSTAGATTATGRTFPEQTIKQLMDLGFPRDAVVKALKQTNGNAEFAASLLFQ
Procedure, shortened: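 S. cerevisiae Ddi1 was expressed from pVTL260 in DDI1-knockout Y16141, transformed by lithium acetate. Colony precultured overnight at 30°C in selective minimal medium, then shaken 48 h at 30°C to A600 ~2 with or without inhibitor (25 μM, or a titration).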

human Ddi1 = target: T2, human Ddi1 (Homo sapiens, UniProt Q8WTU0); experiment: Proteinase inhibitor assay; format: cell-based; conditions: for inhibition at 25 µM: read-out: Y16141 human, Inhibition at 25 μM (%)
T2 sequence (Q8WTU0 1-396): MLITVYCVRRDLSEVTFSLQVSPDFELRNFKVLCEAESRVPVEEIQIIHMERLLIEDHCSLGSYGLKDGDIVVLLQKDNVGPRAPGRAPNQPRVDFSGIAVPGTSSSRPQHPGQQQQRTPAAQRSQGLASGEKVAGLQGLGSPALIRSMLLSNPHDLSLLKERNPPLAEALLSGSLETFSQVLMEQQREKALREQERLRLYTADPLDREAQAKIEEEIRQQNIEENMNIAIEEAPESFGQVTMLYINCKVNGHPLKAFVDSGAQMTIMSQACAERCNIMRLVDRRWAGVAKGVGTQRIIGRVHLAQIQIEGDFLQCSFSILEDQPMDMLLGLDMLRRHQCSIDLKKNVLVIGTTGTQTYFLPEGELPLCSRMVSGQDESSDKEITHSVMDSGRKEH
Procedure, shortened: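 Yeast DDI1-knockout Y16141 (BY4742 derivative) carrying the human Ddi1 ortholog in pVTL260, grown in selective minimal medium. Cultures shaken 48 h at 30°C to A600 ~2 with or without inhibitor (25 μM, or titrated). Supernatant protein measured against a BSA standard and expressed per mg dried-pellet weight. IC50 from a 4-parameter logistic fit. Means ± se, n=6.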

Leishmania Ddi1 = target: T3, Leishmania Ddi1 (Leishmania major, UniProt I7HUG0); experiment: Proteinase inhibitor assay; format: cell-based, L. major; conditions: for inhibition at 25 µM: read-out: Y16141 Leishmania, Inhibition at 25 μM (%)
T3 sequence (I7HUG0 148-390): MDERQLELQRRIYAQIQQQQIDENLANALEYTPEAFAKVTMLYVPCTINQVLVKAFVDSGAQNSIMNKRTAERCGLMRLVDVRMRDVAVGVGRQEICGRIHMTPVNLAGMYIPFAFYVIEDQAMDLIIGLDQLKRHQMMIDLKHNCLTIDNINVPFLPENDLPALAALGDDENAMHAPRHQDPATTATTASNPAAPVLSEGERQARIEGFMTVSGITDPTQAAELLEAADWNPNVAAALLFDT

L. amazonensis = conditions: read-out: IC50, inhibition of cellular growth and multiplication with L. amazonensis; parasites in culture; cited from earlier work
L. major = conditions: read-out: IC50, growth inhibition in L. major; parasites in culture; cited from earlier work
[2] = tested on: Y16141 cells expressing Saccharomyces Ddi1; experiment: Yeast cell morphology, Y16141 with Saccharomyces Ddi1 construct; format: cell-based, S. cerevisiae; conditions: 25 μM inhibitor, 24 h
Procedure, shortened: (§1)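 DDI1-knockout Y16141 carried pVTL260, either alone or encoding full-length Ddi1 orthologs, introduced by lithium acetate transformation. Grown 24 h at 30°C in selective minimal medium with or without 25 μM inhibitor. Morphology examined by phase-contrast microscopy at ×100, with images captured digitally. Fraction of cells with greatly enlarged morphology was recorded.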

[3] = tested on: Y16141 cells transformed with pVTL260 plasmid; experiment: Yeast cell morphology, knockout yeast transformed with plasmid alone; format: cell-based, S. cerevisiae; conditions: 25 μM inhibitor
Procedure, shortened: as §1

[4] = tested on: Y16141 cells expressing human ortholog of Ddi1; experiment: Yeast cell morphology, Y16141 with human Ddi1 construct; format: cell-based, S. cerevisiae; conditions: 25 μM inhibitor; yeast transformed to express the human ortholog of Ddi1
Procedure, shortened: as §1

[5] = tested on: Y16141 cells expressing L. major Ddi1 ortholog; experiment: Yeast cell morphology, Y16141 with Leishmania Ddi1 construct; format: cell-based, S. cerevisiae; conditions: 25 μM inhibitor, 24 h
Procedure, shortened: as §1

L. infantum = conditions: cited from earlier work
Leishmania donovani = conditions: cited from earlier work

Compound	inhibition at 25 µM [1]	inhibition at 25 µM (S. cerevisiae Ddi1)	IC50 (human Ddi1)	inhibition at 25 µM (human Ddi1)	IC50 (Leishmania Ddi1)	inhibition at 25 µM (Leishmania Ddi1)	IC50 (L. amazonensis)	IC50 (L. major)	IC50 (S. cerevisiae Ddi1)	cells with greatly enlarged morphologies (% of cells) [2]	effect on cell morphology [3]	effect on cell morphology [4]	Hill slope factor (Leishmania Ddi1; Y16141 expressing the L. major Ddi1 ortholog, Eq. 1 fit)	cells with greatly enlarged morphologies (% of cells) [5]	sensitivity of L. infantum (L. infantum)	sensitivity of Leishmania donovani (Leishmania donovani)
CCC[C@@]1(CCc2ccccc2)CC(O)=C([C@H](CC)c2cccc(NS(=O)(=O)c3ccc(C(F)(F)F)cn3)c2)C(=O)O1 [Tipranavir]	58%	86%	1.5 ± 0.2 µM	90%	2.9 ± 0.2 µM	97%										
Cc1cccc(C)c1OCC(=O)N[C@@H](Cc1ccccc1)[C@@H](O)C[C@H](Cc1ccccc1)NC(=O)[C@H](C(C)C)N1CCCNC1=O [Lopinavir]	6%	6%		0%	56 ± 4 µM	38%	16 µM									
CC(C)(C)NC(=O)[C@@H]1CN(Cc2cccnc2)CCN1C[C@@H](O)C[C@@H](Cc1ccccc1)C(=O)N[C@H]1c2ccccc2C[C@H]1O [Indinavir]	36%	24%		38%	3 ± 0.2 µM	100%		8 µM								
CC(C)CN(C[C@@H](O)[C@H](Cc1ccccc1)NC(=O)O[C@H]1CCOC1)S(=O)(=O)c1ccc(N)cc1 [Amprenavir]	91%	95%		9%	5.7 ± 0.7 µM	100%	62 µM		2.8 ± 0.2 µM	~75 % of cells	no effects	no effects				
Cc1c(O)cccc1C(=O)N[C@@H](CSc1ccccc1)[C@H](O)CN1C[C@H]2CCCC[C@H]2C[C@H]1C(=O)NC(C)(C)C [Nelfinavir]	50%	40%	3.4 ± 0.4 µM	97%	0.44 ± 0.03 µM	100%	15 µM				no effects	no effects	0.72 ± 0.04	~95 % of cells	tens of micromolar range	tens of micromolar range
CC(C)(C)NC(=O)[C@@H]1C[C@@H]2CCCC[C@@H]2CN1C[C@@H](O)[C@H](Cc1ccccc1)NC(=O)[C@H](CC(N)=O)NC(=O)c1ccc2ccccc2n1 [Saquinavir]	31%	24%		18%	2.8 ± 0.3 µM	100%		7 µM								
CC(C)c1nc(CN(C)C(=O)N[C@H](C(=O)N[C@@H](Cc2ccccc2)C[C@H](O)[C@H](Cc2ccccc2)NC(=O)OCc2cncs2)C(C)C)cs1 [Ritonavir]	1%	0%		3%		22%										

From paper PMC3739880 (The FASEB Journal, 2011)
